{
  "source": "ChEMBL document CHEMBL1122590",
  "about": "“Dibenz[b,e]oxepinalkanoic acids as nonsteroidal antiinflammatory agents. 4. Synthesis and evaluation of 4-(4,10-dihydro-10-oxothieno[3,2-c] [1]benzoxepin-8-yl)butanol and -butyric acid and related derivatives” (1984)",
  "key": {"Mus musculus [1]": {"system": "Mus musculus", "experiment": "Ability to inhibit phenylquinone induced writhing in mouse at dose 25 mg/Kg administered per orally", "conditions": "po"}, "Rattus norvegicus [2]": {"system": "Rattus norvegicus", "experiment": "Ability to inhibit Carrageenan-induced paw edema in rat administered per orally", "assay_type": "functional", "conditions": "for ED50: po", "how_it_was_run": "(§1)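 Male Wistar rats, 130-200 g, groups of 7-10, fasted overnight with water available. Oral dosing in 10 mL/kg of aqueous Tween 80 suspension (oils in emulphor/alcohol/water 1:1:8) at 1, 2 and/or 4 h before subplantar injection of 0.1 mL of 1% carrageenan into left hind paw. Paw volume by mercury displacement at 0 and 3 h; % edema inhibition vs vehicle; ED50 by linear regression from at least three doses.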"}, "Rattus norvegicus [3]": {"system": "Rattus norvegicus", "experiment": "Ability to inhibit Carrageenan-induced paw edema in rat at dose 20 mg/Kg administered per orally", "assay_type": "functional", "conditions": "po", "how_it_was_run": "as §1"}, "Mus musculus [4]": {"system": "Mus musculus", "experiment": "Ability to inhibit phenylquinone induced writhing in mouse administered per orally", "conditions": "po"}, "Rattus norvegicus [5]": {"system": "Rattus norvegicus", "experiment": "Ability to inhibit Carrageenan-induced paw edema in rat at a dose of 20 mg/kg administered per orally", "assay_type": "functional", "conditions": "route oral", "how_it_was_run": "as §1"}, "Rattus norvegicus [6]": {"system": "Rattus norvegicus", "experiment": "Ability to inhibit gastric irritation in rat administered per orally", "assay_type": "functional", "conditions": "Stomach, po", "how_it_was_run": "(§2)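 Groups of 10 male Wistar rats, 150-175 g, fasted 48 h with water available, dosed orally (10 mL/kg vehicle as Tween 80 suspension or emulphor/alcohol/water). Time course: sacrifice at 3, 5 and 7 h. Stomachs and intestines examined; any erosion, ulcer or perforation scored ulcerogenic. Four doses at peak time; ED50 = dose giving irritation in 50% of animals, by linear regression.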"}, "Rattus norvegicus [7]": {"system": "Rattus norvegicus", "experiment": "Ability to inhibit Carrageenan-induced paw edema in rat administered perorally", "assay_type": "functional", "conditions": "po", "how_it_was_run": "as §1"}, "Mus musculus [8]": {"system": "Mus musculus", "experiment": "Ability to inhibit phenylquinone induced writhing in mouse administered perorally", "conditions": "po"}, "Mus musculus [9]": {"system": "Mus musculus", "experiment": "Ability to inhibit phenylquinone induced writhing, in mouse at dose 25 mg/Kg administered per orally", "conditions": "po"}, "Rattus norvegicus [10]": {"system": "Rattus norvegicus", "experiment": "Ability to inhibit gastric irritation in rat at dose 400 mg/Kg administered per orally", "assay_type": "functional", "conditions": "Stomach, po", "how_it_was_run": "as §2"}, "Rattus norvegicus [11]": {"system": "Rattus norvegicus", "experiment": "Ability to inhibit gastric irritation in rat administered perorally", "assay_type": "functional", "conditions": "Stomach, po", "how_it_was_run": "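Male Wistar rats, 150-175 g, groups of 10, fasted 48 h (water ad libitum), dosed orally (10 mL/kg) as aqueous Tween 80 suspension or emulphor/alcohol/water (1:1:8) for oils; controls got vehicle. Time response: sacrificed at 3, 5 and 7 h. Dose-response at peak time with four doses. Stomach and intestine lesions (erosion, ulcer, perforation) scored. ED50 is the dose irritating 50% of rats, by linear regression; otherwise % at stated dose.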"}},
  "data": [
    {"compound": "O=C(O)CCCc1ccc2c(c1)C(=O)c1sccc1CO2", "values": [
      {"measurement": "inhibition in vivo at 25 mg/kg", "setting": "Mus musculus [1]", "result": 94, "unit": "%"},
      {"measurement": "Inhibition", "setting": "Rattus norvegicus [2]", "result": 38, "unit": "%"}
    ]},
    {"compound": "O=C1c2cc(CCO)ccc2OCc2ccsc21", "values": [
      {"measurement": "inhibition in vivo at 20 mg/kg", "setting": "Rattus norvegicus [3]", "result": 62, "unit": "%"},
      {"measurement": "ED50", "setting": "Mus musculus [4]", "result": 19.7, "unit": "mg/kg"}
    ]},
    {"compound": "COC(=O)CCCc1ccc2c(c1)C(=O)c1sccc1CO2", "values": [
      {"measurement": "ED50", "setting": "Mus musculus [4]", "result": 10.8, "unit": "mg/kg"}
    ]},
    {"compound": "COC(=O)COC(=O)Cc1ccc2c(c1)C(=O)c1sccc1CO2", "values": [
      {"measurement": "inhibition in vivo at 20 mg/kg", "setting": "Rattus norvegicus [5]", "result": 43, "unit": "%"},
      {"measurement": "ED50", "setting": "Mus musculus [4]", "result": 1.5, "unit": "mg/kg"}
    ]},
    {"compound": "CCOC(=O)CCCc1ccc2c(c1)C(=O)c1sccc1CO2", "values": [
      {"measurement": "inhibition in vivo at 20 mg/kg", "setting": "Rattus norvegicus [5]", "result": 40, "unit": "%"},
      {"measurement": "ED50", "setting": "Mus musculus [4]", "result": 8.2, "unit": "mg/kg"}
    ]},
    {"compound": "CC(=O)OCCCCc1ccc2c(c1)C(=O)c1sccc1CO2", "values": [
      {"measurement": "inhibition in vivo at 20 mg/kg", "setting": "Rattus norvegicus [3]", "result": 38, "unit": "%"},
      {"measurement": "ED50", "setting": "Mus musculus [4]", "result": 5.8, "unit": "mg/kg"}
    ]},
    {"compound": "CC1(C)COC(Cc2ccc3c(c2)C(=O)c2sccc2CO3)=N1", "values": [
      {"measurement": "inhibition in vivo at 20 mg/kg", "setting": "Rattus norvegicus [3]", "result": 49, "unit": "%"},
      {"measurement": "ED50", "setting": "Mus musculus [4]", "result": 7.2, "unit": "mg/kg"}
    ]},
    {"compound": "O=C(O)Cc1ccc2c(c1)C(=O)c1sccc1CO2", "values": [
      {"measurement": "ED50", "setting": "Rattus norvegicus [2]", "result": 3.4, "unit": "mg/kg"},
      {"measurement": "ED50", "setting": "Rattus norvegicus [6]", "result": 33.7, "unit": "mg/kg"},
      {"measurement": "ED50", "setting": "Mus musculus [4]", "result": 3.1, "unit": "mg/kg"}
    ]},
    {"compound": "O=C1c2cc(CCCCOC(=O)C(F)(F)F)ccc2OCc2ccsc21", "values": [
      {"measurement": "ED50", "setting": "Rattus norvegicus [7]", "result": 16.5, "unit": "mg/kg"},
      {"measurement": "ED50", "setting": "Mus musculus [8]", "result": 9.1, "unit": "mg/kg"}
    ]},
    {"compound": "CC(C)OC(=O)CCCc1ccc2c(c1)C(=O)c1sccc1CO2", "values": [
      {"measurement": "inhibition in vivo at 20 mg/kg", "setting": "Rattus norvegicus [5]", "result": 44, "unit": "%"},
      {"measurement": "ED50", "setting": "Mus musculus [4]", "result": 8.5, "unit": "mg/kg"}
    ]},
    {"compound": "CC(=O)OCCc1ccc2c(c1)C(=O)c1sccc1CO2", "values": [
      {"measurement": "inhibition in vivo at 25 mg/kg", "setting": "Mus musculus [9]", "result": 52, "unit": "%"},
      {"measurement": "ED50", "setting": "Rattus norvegicus [2]", "result": 11.4, "unit": "mg/kg"},
      {"measurement": "ED50", "setting": "Rattus norvegicus [6]", "result": 175, "unit": "mg/kg"}
    ]},
    {"compound": "CCC(=O)OCCc1ccc2c(c1)C(=O)c1sccc1CO2", "values": [
      {"measurement": "inhibition in vivo at 25 mg/kg", "setting": "Mus musculus [9]", "result": 22, "unit": "%"},
      {"measurement": "inhibition in vivo at 20 mg/kg", "setting": "Rattus norvegicus [3]", "result": 35, "unit": "%"}
    ]},
    {"compound": "CC(C)(CO)NC(=O)Cc1ccc2c(c1)C(=O)c1sccc1CO2", "values": [
      {"measurement": "inhibition in vivo at 25 mg/kg", "setting": "Mus musculus [9]", "result": 19, "unit": "%"},
      {"measurement": "inhibition in vivo at 20 mg/kg", "setting": "Rattus norvegicus [3]", "result": 21, "unit": "%"}
    ]},
    {"compound": "O=C1c2cc(CCCCO)ccc2OCc2ccsc21", "values": [
      {"measurement": "ED50", "setting": "Rattus norvegicus [2]", "result": 8.6, "unit": "mg/kg"},
      {"measurement": "inhibition in vivo at 400 mg/kg", "setting": "Rattus norvegicus [10]", "result": 40, "unit": "%"},
      {"measurement": "ED50", "setting": "Mus musculus [4]", "result": 7.4, "unit": "mg/kg"}
    ]},
    {"compound": "CC(C)(C)OC(=O)CCCc1ccc2c(c1)C(=O)c1sccc1CO2", "values": [
      {"measurement": "inhibition in vivo at 25 mg/kg", "setting": "Mus musculus [9]", "result": 93, "unit": "%"},
      {"measurement": "inhibition in vivo at 20 mg/kg", "setting": "Rattus norvegicus [5]", "result": 49, "unit": "%"}
    ]},
    {"compound": "COc1ccc2c(c1)c(CC(=O)O)c(C)n2C(=O)c1ccc(Cl)cc1", "note": "[INDOMETHACIN]", "values": [
      {"measurement": "ED50", "setting": "Rattus norvegicus [11]", "result": 1.8, "unit": "mg/kg"},
      {"measurement": "ED50", "setting": "Rattus norvegicus [7]", "result": 4.4, "unit": "mg/kg"},
      {"measurement": "ED50", "setting": "Mus musculus [8]", "result": 0.7, "unit": "mg/kg"}
    ]}
  ]
}
